Bioassay records deposited in PubChem by several laboratories.
TAAR1 antagonist: human TAAR1 antagonism. Q96RJ0. CHO RD-HGA16 TAAR1, Fluo-8 calcium fluorescence, antagonist. inhibition, % at 3 µM. 360,000 tested, 1.5% active;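 active = inhibition above a per-plate cutoff, the mean inhibition of test compounds on that plate plus 3 SD, cut at about 49% in these data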;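 also: 0% = DMSO plus EC80 beta-PEA response and 100% = DMSO alone without agonist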
Target sequence (Q96RJ0 whole entry, looked up): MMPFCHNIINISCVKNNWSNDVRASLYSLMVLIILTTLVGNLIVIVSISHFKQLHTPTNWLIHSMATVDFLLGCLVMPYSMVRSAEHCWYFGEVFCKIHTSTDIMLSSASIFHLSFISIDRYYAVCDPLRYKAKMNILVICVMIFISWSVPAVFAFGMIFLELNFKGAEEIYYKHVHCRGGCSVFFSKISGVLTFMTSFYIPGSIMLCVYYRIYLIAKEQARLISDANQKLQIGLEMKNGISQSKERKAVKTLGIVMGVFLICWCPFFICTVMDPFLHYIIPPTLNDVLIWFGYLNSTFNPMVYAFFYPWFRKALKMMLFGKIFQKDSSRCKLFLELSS
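Material: RD-HGA16 CHO cells with stable hTAAR1 and Gα16; Dosing: single nominal final test compound concentration of 3 µM; Schedule: seeding 17-24 h prior, 75-min 37 °C, 30-min RT dye loading; Detection: kinetic Fluo-8 calcium fluorescence measurement; Measure: % inhibition from peak post-agonist over basal fluorescence ratio; Benchmarks: vehicle and agonist controls.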
MPTP inh: permeability transition pore inhibition | isolated mouse mitochondria, Ca2+ swelling absorbance, 30 min | inhibition, % at 10 µM | 360,000 tested, 1.4% active | AID 602449;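 active = inhibition of 50% or more, scaled per plate between neutral and stimulator controls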;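 also: 0% = DMSO wells given calcium and 100% = 1 mM EGTA wells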
GPR7 antag: blocks human GPR7 receptor signaling. P48145. GPR7-expressing cells, fluorescence antagonist assay. inhibition, % at 4.4 µM. 290,000 tested, 1.1% active. AID 1861; in the data active = inhibition above about 16%, passing the limit was not always enough;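 also: cells stimulated with the agonist NPW; 0% = agonist with vehicle and 100% = vehicle without agonist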
Target sequence (P48145 whole entry, looked up): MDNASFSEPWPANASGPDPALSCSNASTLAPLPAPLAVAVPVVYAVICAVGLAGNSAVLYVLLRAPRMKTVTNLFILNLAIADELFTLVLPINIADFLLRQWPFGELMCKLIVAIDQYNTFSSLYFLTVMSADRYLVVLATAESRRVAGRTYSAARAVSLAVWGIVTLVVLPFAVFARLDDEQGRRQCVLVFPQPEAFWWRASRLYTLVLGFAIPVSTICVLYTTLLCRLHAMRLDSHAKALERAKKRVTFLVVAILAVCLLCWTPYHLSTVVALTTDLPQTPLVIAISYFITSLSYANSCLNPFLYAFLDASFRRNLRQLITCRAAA
TAAR1 agonist: agonists of human TAAR1; activation, % at 3 µM; CHO RD-HGA16 TAAR1, Fluo-8 calcium fluorescence; vehicle wells 0%, saturating PEA agonist 100%; 360,000 tested, 0.99% active; AID 624467;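 active = activation above the mean activation of all test compounds in the run plus 3 SD, cut at about 38% in these data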
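System: CHO-derived RD-HGA16 cells with stable Gα16 and human TAAR1. Times: 17-24 h plating, Fluo-8 75 min 37 °C, 30 min RT. Measured by: calcium-sensitive Fluo-8 signal, excitation 470-495, emission 515-575 nm. Read-out basis: % activation relative to PEA EC100 response. Control set: DMSO and PEA EC100. Repeats: no replicates (n 1).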
DAGLB inhibitor: diacylglycerol lipase beta (human) inhibition | inhibition, % at 5.17 µM | HEK293T DAGLB membrane lysate, EnzChek fluorogenic substrate | AID 504411 | Q8NCG7 | 340,000 tested, 0.059% active; in the data active = inhibition above about 34%;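 also: 0% = enzyme with vehicle and 100% = wells lacking enzyme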
GPR7 antag cf: human GPR7 antagonism, confirmation assay; shares compounds with GPR7 antag; GPR7-expressing cells, calcium fluorescence antagonist mode; inhibition, % at 4.4 µM; 2,400 tested, 52% active; AID 1952; in the data active = inhibition above about 24%;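 also: stimulated with the GPR7 agonist NPW; 0% = agonist plus vehicle and 100% = vehicle alone without agonist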
MCHR1 antagonist: MCHR1 (human) antagonism in GPR7 counter-screen; shares compounds with GPR7 antag; MCHR1-expressing cells, fluorescence antagonist assay; inhibition, % at 4.4 µM; 2,400 tested, 62% active; in the data active = inhibition above about 22%;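 also: 0% = vehicle with agonist and 100% = vehicle without agonist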
The depositor's hits bear a star; nt = no result given. The list is not random: actives were taken first. Their share in the collection is about 4%.

SMILES	TAAR1 antagonist	MPTP inh	GPR7 antag	TAAR1 agonist	DAGLB inhibitor	GPR7 antag cf	MCHR1 antagonist
Cc1ccc(S(=O)(=O)N(CC(=O)NCCSc2ccccn2)c2ccc(C)c(C)c2)cc1	7	2	-11	5	-7	nt	nt
COC(=O)/N=C(/Cc1ccc(OC)cc1)c1ccc(OC)cc1	5	1	1	-2	-3	nt	nt
CC(=O)c1cc(-c2ccccc2)n(CCC(=O)NC2CCC(C)CC2)c1C (centres undefined)	-17	3	23*	3	0	5	-5
COc1ccc(-c2cc3nc(NCC4CCCCC4)n(C)c(=O)c3s2)cc1OC	-3	-1	nt	-1	nt	nt	nt
NS(=O)(=O)c1ccc(CCNC(=O)COC(=O)C2CCC2)cc1	-11	-3	38*	7	1	-3	-5
O=C(N[C@H](Cc1ccccc1)C(=O)NCc1ccc2c(c1)OCO2)[C@H]1O[C@@H](n2ccc(=O)[nH]c2=O)[C@H](O)[C@@H]1O	-12	nt	nt	1	nt	nt	nt
CC(c1ccco1)N(C(=O)c1ccccc1NS(=O)(=O)c1ccc(Cl)c([N+](=O)[O-])c1)c1ccccn1 (centres undefined)	27	46	24*	3	11	12	31*
Cc1c(N)cccc1-n1cccc1	-12	0	-2	0	2	nt	nt
C#CCOc1ccc(CNC[C@H]2O[C@@H](n3ccc(N)nc3=O)[C@H](O)[C@@H]2O)cc1	-6	0	nt	1	5	nt	nt
CC(C)CNc1ccc2c(c1)OC[C@H](C)NS2(=O)=O	-9	nt	nt	1	nt	nt	nt
C=CCn1cc(CN2CCC(C(=O)Nc3cccc(-c4cccc(Cl)c4)c3)CC2)c(C)n1	-19	16	41*	12	0	41*	58*
CC(On1c(-c2ccccc2)nc2ccc(Cl)cc21)C(=O)O (centres undefined)	23	0	6	3	2	nt	nt
COc1ccc(NS(=O)(=O)c2cccc(C(=O)NCC(c3ccc(F)cc3)N3CCOCC3)c2)cc1 (centres undefined)	-2	-2	31*	10	2	27*	11
O=C(CSc1nnc(Cc2cccs2)n1Cc1ccco1)Nc1ccc(Cl)cc1Cl	13	6	28*	13	-3	31*	34*
CCCN(CC(=O)Nc1ccc(F)c(F)c1F)CC(=O)Nc1c(Cl)cccc1Cl	3	0	22*	3	0	25*	25*
Cc1ccc(S(=O)(=O)Nc2c(C)n(C)n(-c3ccccc3)c2=O)cc1C(=O)NCc1ccco1	-8	0	nt	0	-1	nt	nt
O=[N+]([O-])c1ccc(N2CCN(Cc3ccccc3)CC2)nc1	21	1	22*	11	-3	27*	19
COc1ccc(OC)c(NS(=O)(=O)c2ccc3[nH]c(=O)[nH]c3c2)c1	-12	-2	nt	2	-2	nt	nt
CN(C)CCCNC(=O)c1ccc(-c2nc(-c3ccc(Cl)cc3)cs2)cc1	12	-10	41*	0	2	91*	92*
COc1cc(N2CCC(O)CC2)ccc1Nc1cc(Nc2ccccc2S(=O)(=O)C(C)C)c2cc[nH]c2n1	28	nt	nt	9	nt	nt	nt
COC(=O)COc1ccc(C(=O)Cn2c(NCCCO)nc3ccccc32)cc1	10	-2	nt	0	-1	nt	nt
CS/C(=C\[N+](=O)[O-])Nc1ccc(F)cc1	-25	-10	23*	12	2	-12	5
CCCC(=O)Nc1cccc(-c2cn3cccnc3n2)c1	12	-2	68*	1	-4	8	5
CCN1/C(=C/C=C/c2oc3ccc4ccccc4c3[n+]2CC)Oc2ccc3ccccc3c21	nt	nt	45*	nt	nt	55*	58*
Cc1ccc2oc(NC3=NC4(CCCC4)C4=C(CCCC4=O)N3)nc2c1	-11	-1	nt	5	nt	nt	nt
SMILES	TAAR1 antagonist	MPTP inh	GPR7 antag	TAAR1 agonist	DAGLB inhibitor	GPR7 antag cf	MCHR1 antagonist
CCOC(=O)C1(C)CCN1C(=O)COc1ccc(C(C)(C)C)cc1 (centres undefined)	-17	0	nt	4	nt	nt	nt
Cn1c(=O)c2c(ncn2CC(=O)Nc2cccc(S(=O)(=O)Nc3ccccc3F)c2)n(C)c1=O	-27	-3	-7	0	-1	nt	nt
Cc1ccc(NC(=O)CN(C)C(=O)COc2ccc(Br)cc2)cc1	-23	0	nt	0	0	nt	nt
O=C(Nc1nnc([C@H]2C[C@H](O)[C@@H](CO)O2)s1)C(c1ccccc1)c1ccccc1	-4	-1	nt	1	nt	nt	nt
CCOC(=O)CNS(=O)(=O)c1cc(-c2nnc(Nc3ccc4c(c3)OCO4)c3ccccc23)ccc1C	59*	13	36*	9	3	47*	78*
Cc1cc(C)n2nc(CCc3ccccc3)nc2n1	-7	2	4	12	-3	nt	nt
O=C(NC1CCCCC1)c1ccc(S(=O)(=O)NCc2ccco2)cc1	0	0	34*	2	-9	22	25*
COc1ccc(N(CC(=O)NCc2ccc(Cl)cc2)S(=O)(=O)c2ccccc2[N+](=O)[O-])c(OC)c1	11	-2	37*	13	-3	34*	38*
COc1ccccc1C(=O)N(CCC1CCCN1C)c1nc2ccccc2s1 (centres undefined)	-6	-1	24*	3	2	26*	9
Cc1ccccc1CC1(CO)CCCN(C(=O)c2ccoc2)C1 (centres undefined)	-17	0	nt	7	0	nt	nt
COc1ccc(-c2cc(C(=O)N3CCN(c4ccccc4)CC3)c3ccccc3n2)cc1	48	2	-3	12	-2	nt	nt
CCCS(=O)(=O)c1ccc(COC(=O)Cc2ccc([N+](=O)[O-])cc2)cc1	20	-1	28*	0	-1	25*	25*
CC(C)C(=O)NC(=S)Nc1ccc(S(=O)(=O)Nc2ccccc2)cc1	17	3	-3	23	-3	nt	nt
COc1ccc(CN(CCC(c2ccccc2)C2CCOC(C)(C)C2)C(C)=O)cc1 (centres undefined)	32	0	24*	4	0	5	26*
C[C@H]1CN([C@@H](C)CO)C(=O)CCCn2cc(nn2)CO[C@@H]1CN(C)C(=O)Nc1cccc(Oc2ccccn2)c1	1	0	nt	2	1	nt	nt
COc1cccc(NC(=O)N(C)C[C@H]2Oc3ncc(Br)cc3C(=O)N([C@H](C)CO)C[C@H]2C)c1	-18	-3	nt	5	2	nt	nt
CC(=O)c1ccc(NC(=S)NC(=O)/C=C/c2ccc(F)cc2)cc1	nt	1	48*	nt	0	11	13
COC(=O)[C@]12CCCCC=C1N(Cc1ccccc1)C(=O)[C@H](CC(=O)N1CCCCC1)C2	41	-1	nt	16	nt	nt	nt
O=[N+]([O-])c1cc(S(=O)(=O)N2CCCCCC2)ccc1Cl	3	0	39*	0	-1	63*	19
CCc1nc2c(OCc3c(C)noc3C)cccn2c1N(C=O)Cc1ccccc1	-67	0	nt	-2	nt	nt	nt
O=C(CN1C(=O)c2ccccc2C1=O)Nc1ccccc1C(F)(F)F	7	1	-3	-1	3	nt	nt
CCN(CC)CCN1C(=O)/C(=C\c2ccc(Cl)c([N+](=O)[O-])c2)SC1=Nc1ccc(OC)cc1	-4	1	46*	9	-5	75*	60*
COc1ccc(OCc2nc(C#N)c(N3CCN(c4ccc(OC)cc4)CC3)o2)cc1	10	-3	43*	-1	-11	48*	50*
